Test results from ChEMBL document CHEMBL1148040, “New lignans from Anogeissus acuminata with HIV-1 reverse transcriptase inhibitory activity” (J Nat Prod, 1994).
Values after ≈ are worked out from the molar mass of the structure shown.

Key:
[1] = target: Human immunodeficiency virus type 1 reverse transcriptase (Human immunodeficiency virus 1) (UniProt Q72547); test: Inhibition of HIV1 reverse transcriptase at 200 ug/ml
Summary of the method: (§1)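 HIV-1 reverse transcriptase inhibition, run by an assay procedure the authors described earlier. Each test concentration was run in duplicate in three separate experiments, and the reported value is the average of the three experiments.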

[2] = target: Human immunodeficiency virus type 1 reverse transcriptase (Human immunodeficiency virus 1) (UniProt Q72547); test: Inhibition of HIV1 reverse transcriptase at 150 ug/ml; summary of the method: as §1
[3] = target: Human immunodeficiency virus type 1 reverse transcriptase (Human immunodeficiency virus 1) (UniProt Q72547); test: Inhibition of HIV1 reverse transcriptase at 100 ug/ml; summary of the method: as §1
[4] = target: Human immunodeficiency virus type 1 reverse transcriptase (Human immunodeficiency virus 1) (UniProt Q72547); test: Inhibition of HIV1 reverse transcriptase at 80 ug/ml; summary of the method: as §1
[5] = target: Human immunodeficiency virus type 1 reverse transcriptase (Human immunodeficiency virus 1) (UniProt Q72547); test: Inhibition of HIV1 reverse transcriptase at 60 ug/ml; summary of the method: as §1
[6] = target: Human immunodeficiency virus type 1 reverse transcriptase (Human immunodeficiency virus 1) (UniProt Q72547); test: Inhibition of HIV1 reverse transcriptase at 40 ug/ml; summary of the method: as §1
[7] = target: Human immunodeficiency virus type 1 reverse transcriptase (Human immunodeficiency virus 1) (UniProt Q72547); test: Inhibition of HIV1 reverse transcriptase at 20 ug/ml; summary of the method: as §1
[8] = target: T1, Human immunodeficiency virus type 1 reverse transcriptase (Human immunodeficiency virus 1, UniProt Q72547); test: Inhibition of HIV1 reverse transcriptase
Summary of the method: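 HIV-1 RT inhibition was measured by a previously published method. Each value is the mean of three experiments, each run in duplicate. Test levels reached 250 µg/ml in the assay mixture.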

[9] = Cytotoxicity against human BC1 cells; assay type: functional; settings: read-out: ED50 (the source's name)
[10] = system: HT-1080; test: Cytotoxicity against human HT1080 cells; assay type: functional; settings: read-out: ED50 (the source's name)
[11] = system: Lu1; test: Cytotoxicity against human Lu1 cells; assay type: functional; settings: read-out: ED50 (the source's name)
[12] = system: SK-MEL-2; test: Cytotoxicity against human SK-MEL-2 cells; assay type: functional; settings: read-out: ED50 (the source's name)
[13] = Cytotoxicity against human Col1 cells; assay type: functional; settings: read-out: ED50 (the source's name)
[14] = system: KB; test: Cytotoxicity against human KB cells; assay type: functional; settings: read-out: ED50 (the source's name)
[15] = Cytotoxicity against human KBV1 cells in presence of vinblastine; assay type: functional; settings: KB-V1, read-out: ED50 (the source's name)
[16] = Cytotoxicity against human KBV1 cells in absence of vinblastine; assay type: functional; settings: KB-V1, read-out: ED50 (the source's name)
[17] = system: P388; test: Cytotoxicity against mouse P388 cells; assay type: functional; settings: read-out: ED50 (the source's name)
[18] = system: A-431; test: Cytotoxicity against human A431 cells; assay type: functional; settings: read-out: ED50 (the source's name)
[19] = system: ZR-75-1; test: Cytotoxicity against human ZR-75-1 cells; assay type: functional; settings: read-out: ED50 (the source's name)
[20] = Cytotoxicity against human U373 cells; assay type: functional, U-373MG ATCC; settings: U373 MG, read-out: ED50 (the source's name)
[21] = system: LNCaP; test: Cytotoxicity against human LNCAP cells; assay type: functional; settings: read-out: ED50 (the source's name)
[22] = target: Human immunodeficiency virus type 1 reverse transcriptase (Human immunodeficiency virus 1) (UniProt Q72547); test: Inhibition of HIV1 reverse transcriptase at 250 ug/ml; summary of the method: as §1
[23] = Inhibition of HIV2 reverse transcriptase; set-up: species or system Human immunodeficiency virus 2
[24] = target: T1, Human immunodeficiency virus type 1 reverse transcriptase; test: Inhibition of drug-resistant HIV1 reverse transcriptase

Compound	inhibition [1]	inhibition [2]	inhibition [3]	inhibition [4]	inhibition [5]	inhibition [6]	inhibition [7]	EC50 [9]	EC50 [10]	EC50 [11]	EC50 [12]	EC50 [13]	EC50 [14]	EC50 [15]	EC50 [16]	EC50 [17]	EC50 [18]	EC50 [19]	EC50 [20]	EC50 [21]	other results
C=C(Cc1ccc(O)cc1)C(=C)Cc1ccc(O)cc1 [ANOLIGNAN B]	32.9%	31.2%	27.4%	20.9%	25.5%	17.7%	10%	5.1 µg/mL (≈ 19.1 µM)	4.7 µg/mL (≈ 17.6 µM)	11.1 µg/mL (≈ 41.7 µM)	19 µg/mL (≈ 71.3 µM)	18 µg/mL (≈ 67.6 µM)	> 20 µg/mL	> 20 µg/mL	> 20 µg/mL	1 µg/mL (≈ 3.75 µM)	> 20 µg/mL	> 20 µg/mL	5.7 µg/mL (≈ 21.4 µM)	8.7 µg/mL (≈ 32.7 µM)	IC50 ([8]; read-out: IC50 (converted)): 4020 µM
COc1cc(C[C@@H](CO)[C@H](CO)Cc2ccc(O)c(OC)c2)ccc1O [(+)-SECOISOLARICIRESINOL]																					IC50 [8]: Not Active
C=C(Cc1ccc2c(c1)OCO2)C(=C)Cc1ccc(O)cc1O [ANOLIGNAN A]	92.8%	80.8%	73.9%	68.3%	51.5%	33.8%	4.1%	4.3 µg/mL (≈ 13.9 µM)	13.1 µg/mL (≈ 42.2 µM)	15.8 µg/mL (≈ 50.9 µM)	7.6 µg/mL (≈ 24.5 µM)	16.8 µg/mL (≈ 54.1 µM)	> 20 µg/mL	> 20 µg/mL	> 20 µg/mL	> 20 µg/mL	> 20 µg/mL	6.1 µg/mL (≈ 19.7 µM)	13.5 µg/mL (≈ 43.5 µM)	10.8 µg/mL (≈ 34.8 µM)	inhibition [22]: 97.4%; IC50 ([8]; read-out: IC50 (converted)): 195 µM; IC50 [23]: 156.9 µg/mL (≈ 506 µM); IC50 [24]: 342 µM
C[C@@H]1[C@H](C)[C@H](c2ccc(O)cc2)O[C@@H]1c1ccc(O)cc1 [ANOLIGNAN C]								> 20 µg/mL	13.1 µg/mL (≈ 46.1 µM)	15.8 µg/mL (≈ 55.6 µM)	7.6 µg/mL (≈ 26.7 µM)	16.8 µg/mL (≈ 59.1 µM)	> 20 µg/mL	> 20 µg/mL	> 20 µg/mL	> 20 µg/mL	> 20 µg/mL	6.1 µg/mL (≈ 21.5 µM)	18.5 µg/mL (≈ 65.1 µM)	10.8 µg/mL (≈ 38 µM)	IC50 [8]: Not Active
